Assay results: the RNAGym collection of RNA variant scans (doi:10.1126/science.aae0568)
This sample holds only a part of the variants without activity.

B1: tRNA (parent)
chain: GUUCCGUUGGCGUAAUGGUAACGCGUCUCCCUCCUAAGGAGAAGACUGCGGGUUCGAGUCCCGUACGGAACG

Variants of: B1
Test: yeast fitness relative to wild type (ratio to wild type); higher = fitter; tRNA-Arg(CCU), competitive growth, 37 C, YPD
In short: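 Amplicons of the tRNA-Arg(CCU) gene were sequenced, 100-nucleotide paired-end, from the start population and from each end population of a pooled yeast competition. The competition, in six parallel replicates, lasted 24 hours in YPD at 37°C. Fitness relative to wild type was calculated from changes in genotype frequencies. Genotypes had to have ≥ 100 starting reads, and estimates < 0.5 were set to 0.5.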

Variant	yeast fitness
C4U C55A U64A A65U	≤ 0.5
C4U C24A C60A	0.724
C4U C11A U28G C31U G51C	≤ 0.5
C4U C49U U64A	0.589
C4U C29U A36U A65U	0.557
C4U C29A G41A	≤ 0.5
C4U C24A A57G A70C	≤ 0.5
C4U G10A U19C C24U	0.721
C4U C46A G50A C61U C62U	1.09
C4U C33A G68A	≤ 0.5
C4U C24U A43G G51C U54C	≤ 0.5
C4U C11G C24A C29U	≤ 0.5
C4U C11G A42G C49U A70U	≤ 0.5
C4U G9A C24G C29G G67A	≤ 0.5
C4U G10A C24U C62U	0.723
C4U G6C A14U C24G G58C	0.531
C4U C30A C60G	0.6
C4U C60G A69C	0.52
C4U G10A G39C	0.627
C4U G9A C24G A37C G41A A57U	≤ 0.5
C4U C11U A45C G48A G56C	≤ 0.5
C4U C11U A65U	0.669
C4U C31G C34G A43U G68C A69G	≤ 0.5
C4U C29A A36C A40U G51A	0.588

Variant	yeast fitness
C4U C31U A37C C66U A69U	≤ 0.5
C4U C27U U53G	≤ 0.5
C4U G6A C61A	≤ 0.5
C4U C11A A42G G48C G63U G67A	≤ 0.5
C4U C34U G68C	≤ 0.5
C4U C22A C27U A69U	0.512
C4U C29G G38C	0.621
C4U C34G G63C A69C	≤ 0.5
C4U C5G C29U A65G	≤ 0.5
C4U G6A A20C C60G A65U A69G	≤ 0.5
C4U G10C C24G C49U	≤ 0.5
C4U C29U C62U U64C A65U	≤ 0.5
C4U C22U C24G A37G	≤ 0.5
C4U C60A	0.532
C4U C60G	0.671
C4U G9A C11U C34A C55A A65C	≤ 0.5
C4U C24G G50A	≤ 0.5
C4U C31G G38A C61A G63A	≤ 0.5
C4U C29A C31G A42C A45U G51C	≤ 0.5
C4U C49G A70G	0.602
C4U C31U G67C	0.598
C4U C30A U64C	0.92
C4U C30A A57G	0.806
C4U C30G A36U A70C	≤ 0.5

Variant	yeast fitness
C4U G9A C33G G67A	≤ 0.5
C4U C5G U16C C24G A42C	0.504
C4U C62G G67A	≤ 0.5
C4U C31A A37C G48A G58C	≤ 0.5
C4U C5G C27A	≤ 0.5
C4U G10A G51C U59G	≤ 0.5
C4U G10A C60G C66G A69U	≤ 0.5
C4U C34A	0.846
C4U G9C G18A C29G C31U U32C G50C	≤ 0.5
C4U C11A G12A G48A G67A	≤ 0.5
C4U G10A C24U C46G G58A	≤ 0.5
C4U C11G C55U G58A	≤ 0.5
C4U C24U G56C	0.505
C4U C66G	0.75
C4U C30A C49U	0.825
C4U G10A G23C	≤ 0.5
C4U C30U C31G C62U	0.766
C4U C5U C46G	0.515
C4U C24G A43G G63U U64A	≤ 0.5
C4U C24U G56A C60A	≤ 0.5
C4U C24A C60G C66U	≤ 0.5
C4U C31G A65U G67C	≤ 0.5
C4U G9A C29U	0.567
C4U C11U G25C G41A U54C	≤ 0.5

Variant	yeast fitness
C4U C24G C55G U64A	≤ 0.5
C4U C22G C24U C62G	≤ 0.5
C4U C22G G56A	0.76
C4U G6A A14C A65C	≤ 0.5
C4U C24A U59A	0.65
C4U C22G	0.943
C4U C30U C62A	≤ 0.5
C4U C11G C29U U35C	≤ 0.5
C4U C31U C61U G68C	≤ 0.5
C4U C11G G18C U47A A69U	0.699
C4U G9C A45G C61A	≤ 0.5
C4U G10A C24U	0.98
C4U G9C C24U C30G G51A C60U G67A	≤ 0.5
C4U C22U C33U A42C	0.668
C4U C5G A15U C22G C30U U53G G58A U59A	0.603
C4U C27U C29G A42C	≤ 0.5
C4U C27G A45C C55U	0.559
C4U C22A U35A C49G G63C	≤ 0.5
C4U C30A U54C	0.739
C4U G10A A36U	≤ 0.5
C4U C30A C55G	0.549
C4U C30A A36G	0.839
C4U G9C C33G C49A A70G	≤ 0.5
C4U G9A C22G C24U A42U U64A G67A	0.572

Variant	yeast fitness
C4U C66U A69U	0.677
C4U C11G C22G C55G G63C	≤ 0.5
C4U G6A A36C C46U	≤ 0.5
C4U C34A G56A C60G	≤ 0.5
C4U C5G C29U	0.541
C4U G9A A57G	0.61
C4U C11U A57G	0.684
C4U G6A C31U C34U	≤ 0.5
C4U C27A A40C	≤ 0.5
C4U G6C C30G C60U	0.546
C4U C11G C66A	≤ 0.5
C4U C34A C62U	0.566
C4U G9C C61G	≤ 0.5
C4U C30A G39C	0.598
C4U C66U A70C	0.83
C4U G10A G12A	0.653
C4U C11A A37C A57G	≤ 0.5
C4U C29A G38A A69U	≤ 0.5
C4U G6C A14U C24G C66U	≤ 0.5
C4U C27G A43U C55G	≤ 0.5
C4U C11A A37C C49U C60G A70C	≤ 0.5
C4U C55G A65G	≤ 0.5
C4U C46G C55U	0.576
C4U C46A	0.841

Variant	yeast fitness
C4U C46U	1.01
C4U C66G A70U	0.608
C4U C24U C66U A70C	0.51
C4U C33A C49U U54G	≤ 0.5
C4U C5U G18A G25A C33U G48A G52A A69U	≤ 0.5
C4U G10A C24U A69C	0.769
C4U G10A C24U A69U	0.838
C4U C22G G50C	0.533
C4U C31G C55U G68C	≤ 0.5
C4U C29A C61G A70U	0.588
C4U C24A U47G	≤ 0.5
C4U G9A C33G	0.639
C4U C46G G51A G52A	≤ 0.5
C4U C29U C30G	≤ 0.5
C4U C31U A45C C46U	1.01
C4U C24A C30G	0.554
C4U G9A C29A U53A	≤ 0.5
C4U C5U G9A G10A A15C C46A	0.619
C4U C27G A45C C55U G67C	≤ 0.5
C4U C49U G58C	0.782
C4U C5G C34U U54A G67U	≤ 0.5
C4U C5U G48A G51C	≤ 0.5
C4U C24U A36C C49U	≤ 0.5
C4U C29U G50A G63A	≤ 0.5

Variant	yeast fitness
C4U C30U	0.931
C4U C30G	0.801
C4U C55G	0.636
C4U C55A	0.701
C4U C24U A69C	0.677
C4U C33A G41C C60U A65U A69U	≤ 0.5
C4U G10C C31G G50C C66U	≤ 0.5
C4U C22U C31A U32C A43U	≤ 0.5
C4U C11U G25C G41A A57C G58A	≤ 0.5
C4U G10A C24U G67A	0.751
C4U C55U A57U	0.536
C4U C33G C34G G51C U54C	0.561
C4U C49A A65U	0.583
C4U C22U C66U	0.624
C4U C24U U28C C30A	0.636
C4U C30A A45U	0.77
C4U C27G A45C G58A C62G	≤ 0.5
C4U C5G C60G	≤ 0.5
C4U C49G G68A A70C	0.606
C4U C11A U28A C31U G51C	0.622
C4U C22U G25A C31U C60G A70G	≤ 0.5
C4U G10A C22U	≤ 0.5
C4U G9C C61A A69C	≤ 0.5
